This note sets out measurements from ChEMBL document CHEMBL4118065, “Design, synthesis and antimycobacterial activity of novel imidazo[1,2-a]pyridine-3-carboxamide derivatives” (Eur J Med Chem, 2017).

Data set [1] concerns Mycobacterium tuberculosis. The data set is described as follows: Antimycobacterial activity against Mycobacterium tuberculosis H37Rv ATCC 27294 after 7 days by microplate Alamar blue assay. Type of data set: functional. Particulars: H37Rv ATCC 27294, 168 h. The gist of the method:
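MABA against replicating M. tuberculosis. Cells grown to late log phase (70–100 Klett units) in 7H9 broth with 0.2% glycerol, 0.05% Tween 80 and 10% ADC. They were washed in PBS, filtered (8 µm) and frozen. Twofold compound dilutions received 2×10^5 CFU per well at 37 °C. Tween 80 and Alamar blue were added on day 7, then 16–24 h more. Fluorescence read at 530/590 nm. MIC = lowest concentration giving ≥90% fluorescence reduction versus bacterium-only controls.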

A short description of data set [2]: Cytotoxicity against African green monkey Vero cells assessed as decrease in cell viability after 72 hrs by MTT assay. The class given is cell-based. Particulars: chlorocebus sabaeus. An outline of the steps: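 Vero cells grown in MEM with Earle's salts plus 10% FBS, 37 °C, 5% CO2; seeded at 1 × 10⁴ cells per well, allowed 24 h recovery, then medium replaced with assay medium with or without compound (1000 to 4 μg/mL). After 72 h exposure, viability read by MTT; CC50 calculated by Bliss analysis.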
Background: Formazan colour is commonly taken as a measure of viable cells.

Data set [3] in a line: Selectivity index, ratio of CC50 for African green monkey Vero cells to MIC=>90 for Mycobacterium tuberculosis H37Rv ATCC 27294. The class given is toxicity. The note with it: read-out: Selectivity Index. An outline of the steps: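 Vero cells in MEM with Earle's salts and 10% FBS, 37 °C, 5% CO₂. Seeded at 1×10⁴ cells/well and recovered 24 h. Exposed to compound at 1000 to 4 μg/mL for 72 h. Viability by MTT. CC50 by Bliss analysis. SI is CC50 divided by MABA MIC against H37Rv ATCC 27294.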

Structures are written as SMILES. ≈ marks a conversion by molar mass, not a printed value.

The term MIC90 denotes an inhibitory concentration at the 90% level, which refers to growth in some studies and to a panel of isolates in others. Compound `Cc1ccc2nc(C)c(C(=O)NCCNc3ccc(Br)cc3)n2c1` returned an MIC90 in data set [1] of 0.64 µM (≈ 0.248 µg/mL).
On the same count and under the same terms, then `Cc1ccc2nc(C)c(C(=O)NCCOc3ccc(Br)cc3)n2c1`, with 0.038 µM (≈ 0.0148 µg/mL).
On the same count and under the same terms, then `Cc1ccc2nc(C)c(C(=O)N3CCN(c4ccc(F)cc4)CC3)n2c1`, with 90.3 µM (≈ 31.8 µg/mL); and `Cc1ccc2nc(C)c(C(=O)NCCCNc3ccc([N+](=O)[O-])cc3)n2c1`, with more than 87 µM.
Still for that read-out and setting: the result for `Cc1ccc2nc(C)c(C(=O)N3CCN(c4ccccc4F)CC3)n2c1` reads more than 90 µM; that for `Cc1ccc2nc(C)c(C(=O)NCCCNc3ccccc3)n2c1`, 6.21 µM (≈ 2 µg/mL).
Turning to `Cc1ccc2nc(C)c(C(=O)NCCNc3ccccc3F)n2c1`, the MIC90 in data set [1] turned out to be 0.76 µM (≈ 0.248 µg/mL).
Turning to `Cc1ccc2nc(C)c(C(=O)NCCNc3ccc(C)c(C)c3)n2c1`, the MIC90 in data set [1] came out at 0.18 µM (≈ 0.0606 µg/mL).
On to `Cc1ccc2nc(C)c(C(=O)N3CCC(c4ccc(F)cc4)CC3)n2c1`, for which the MIC90 in data set [1] came out at 90.3 µM (≈ 31.7 µg/mL).
On the same count and under the same terms, then `Cc1ccc2nc(C)c(C(=O)N3CCN(c4ccccn4)CC3)n2c1`, with more than 95 µM; and `Cc1ccc2nc(C)c(C(=O)NCCOCc3ccc(Br)cc3)n2c1`, with 0.62 µM (≈ 0.249 µg/mL); and `Cc1ccc2nc(C)c(C(=O)N3CCN(c4ccccc4)CC3)n2c1`, with 95.4 µM (≈ 31.9 µg/mL).
On the same count and under the same terms, the result for `Cc1ccc2nc(C)c(C(=O)NCCCNc3ccc(C(C)(C)C)cc3)n2c1` reads 1.32 µM (≈ 0.5 µg/mL); that for `Cc1ccc2nc(C)c(C(=O)NCCNc3ccc([N+](=O)[O-])cc3)n2c1`, more than 90 µM; that for `Cc1ccc2nc(C)c(C(=O)NCCCOc3ccc(Br)cc3)n2c1`, 0.62 µM (≈ 0.249 µg/mL).
Same read-out and setting: then `Cc1ccc(N2CCN(C(=O)c3c(C)nc4ccc(C)cn34)CC2)cc1`, with 46 µM (≈ 16 µg/mL); and `Cc1ccc2nc(C)c(C(=O)NCCNc3ccccc3)n2c1`, with 0.81 µM (≈ 0.25 µg/mL); and `Cc1ccc2nc(C)c(C(=O)N3CCN(c4ccc(F)cc4F)CC3)n2c1`, with more than 86 µM.
In data set [1], `Cc1ccn2c(C(=O)NCCCNc3ccc([N+](=O)[O-])cc3)c(C)nc2c1` registered an MIC90 of more than 87 µM.
The same measure, in the same setting: then `Cc1ccc2nc(C)c(C(=O)NCCNCc3ccc(Br)cc3)n2c1`, with 9.97 µM (≈ 4 µg/mL); and `COc1ccc(NCCNC(=O)c2c(C)nc3cc(C)ccn23)cc1`, with 47.3 µM (≈ 16 µg/mL).
Same read-out and setting: the result for `Cc1ccc2nc(C)c(C(=O)NCCOCc3ccccc3)n2c1` reads 1.93 µM (≈ 0.624 µg/mL); that for `Cc1ccn2c(C(=O)NCCCNc3ccccc3)c(C)nc2c1`, 12.4 µM (≈ 4.01 µg/mL).
The term CC50 denotes the concentration at which the toxic effect on the cells reaches its halfway point. Regarding `COc1ccc(NCCNC(=O)c2c(C)nc3ccc(C)cn23)cc1`, the MIC90 in data set [1] was determined as 0.044 µM (≈ 0.0149 µg/mL). The CC50 at 72 h in data set [2] turned out to be 193 µM. Moreover, the selectivity ratio in data set [3] came out at 4400.
Turning to `Cc1ccc2nc(C)c(C(=O)NCCNc3ccc(C(F)(F)F)cc3)n2c1`, the MIC90 in data set [1] came out at 42.5 µM (≈ 16 µg/mL).
For the compound `Cc1ccc2nc(C)c(C(=O)N3CCN(c4ccc([N+](=O)[O-])cc4)CC3)n2c1`, the MIC90 in data set [1] is 84.4 µM (≈ 32 µg/mL).
Same read-out and setting: the result for `COc1ccc(N2CCN(C(=O)c3c(C)nc4ccc(C)cn34)CC2)cc1` reads more than 87 µM; that for `Cc1ccc2nc(C)c(C(=O)NCCNc3ccc(F)cc3)n2c1`, 1.53 µM (≈ 0.499 µg/mL).
On the same count and under the same terms, the result for `Cc1ccc2nc(C)c(C(=O)N3CCN(c4ccc(Cl)cc4)CC3)n2c1` reads 43.5 µM (≈ 16 µg/mL); that for `Cc1ccc2nc(C)c(C(=O)N3CCN(c4ccc(Br)cc4)CC3)n2c1`, more than 77 µM.
Still for that read-out and setting: the result for `Cc1ccn2c(C(=O)NCCCNc3ccc(C(C)(C)C)cc3)c(C)nc2c1` reads 10.6 µM (≈ 4 µg/mL).
`Cc1ccc2nc(C)c(C(=O)NCCCNc3ccc(F)cc3)n2c1` came in with an MIC90 in data set [1] of 1.47 µM (≈ 0.5 µg/mL).
Compound `Cc1ccc2nc(C)c(C(=O)NCCNCc3ccccc3)n2c1` yielded an MIC90 in data set [1] of 49.6 µM (≈ 16 µg/mL).
In data set [1], `Cc1ccc2nc(C)c(C(=O)NCCNc3cccc(C(F)(F)F)c3)n2c1` registered an MIC90 of 5.31 µM (≈ 2 µg/mL).
Take `Cc1ccc2nc(C)c(C(=O)NCCNc3ccc(Cl)c(F)c3)n2c1`: in data set [1], the MIC90 came out at 1.39 µM (≈ 0.502 µg/mL).
Consider `Cc1ccc2nc(C)c(C(=O)NCCNc3ccc(C(C)(C)C)cc3)n2c1`, for which, in data set [1], the MIC90 was found to be 0.041 µM (≈ 0.0149 µg/mL). In data set [2], the CC50 at 72 h is 57.6 µM. Besides, the selectivity ratio in data set [3] is 1400.
In the case of `Cc1ccc2nc(C)c(C(=O)N3CCN(c4ccncc4)CC3)n2c1`, the MIC90 in data set [1] was determined as 95 µM (≈ 31.9 µg/mL).
On the same count and under the same terms, the result for `Cc1ccc2nc(C)c(C(=O)NCCN3CCN(c4ccccc4)CC3)n2c1` reads 0.66 µM (≈ 0.249 µg/mL); that for `NNC(=O)c1ccncc1` [ISONIAZID], 0.36 µM (≈ 0.0494 µg/mL).
Same read-out and setting: then `CO[C@H]1/C=C/O[C@@]2(C)Oc3c(C)c(O)c4c(O)c(c(/C=N/N5CCN(C)CC5)c(O)c4c3C2=O)NC(=O)/C(C)=C\C=C\[C@H](C)[C@H](O)[C@@H](C)[C@@H](O)[C@@H](C)[C@H](OC(C)=O)[C@@H]1C` [RIFAMPIN], with 0.071 µM (≈ 0.0584 µg/mL).
